Activity calls are given as the source filed them. No cut-off for these calls is given here.
How the values were obtained:
Cathepsin K = biological target: T1, Cathepsin K (Homo sapiens, UniProt P43235); experiment: Inhibition of human recombinant cathepsin K by fluorescence assay
T1 sequence (P43235 whole entry): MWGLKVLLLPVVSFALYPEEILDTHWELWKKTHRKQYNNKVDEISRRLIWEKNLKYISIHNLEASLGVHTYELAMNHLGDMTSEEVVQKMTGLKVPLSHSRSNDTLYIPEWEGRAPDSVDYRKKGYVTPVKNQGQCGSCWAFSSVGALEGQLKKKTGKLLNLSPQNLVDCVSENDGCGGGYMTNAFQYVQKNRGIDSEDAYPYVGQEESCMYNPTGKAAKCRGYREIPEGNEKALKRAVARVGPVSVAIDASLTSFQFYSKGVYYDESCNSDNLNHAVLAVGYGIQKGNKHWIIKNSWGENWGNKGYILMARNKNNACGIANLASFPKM

Cathepsin B = Cathepsin B (Homo sapiens, UniProt P07858); experiment: Inhibition of human recombinant cathepsin B by fluorescence assay
[1] = biological target: Procathepsin L (Homo sapiens) (UniProt P07711); experiment: Inhibition of human recombinant cathepsin L by fluorescence assay
Cathepsin S = Cathepsin S (Homo sapiens, UniProt P25774); experiment: Inhibition of human recombinant cathepsin S by fluorescence assay
Homo sapiens [2] = organism: Homo sapiens; experiment: Selectivity for human recombinant cathepsin C over human recombinant cathepsin K
Pro-cathepsin H = biological target: T2, Pro-cathepsin H (Homo sapiens, UniProt P09668); experiment: Inhibition of human recombinant cathepsin H by fluorescence assay
T2 sequence (P09668 whole entry): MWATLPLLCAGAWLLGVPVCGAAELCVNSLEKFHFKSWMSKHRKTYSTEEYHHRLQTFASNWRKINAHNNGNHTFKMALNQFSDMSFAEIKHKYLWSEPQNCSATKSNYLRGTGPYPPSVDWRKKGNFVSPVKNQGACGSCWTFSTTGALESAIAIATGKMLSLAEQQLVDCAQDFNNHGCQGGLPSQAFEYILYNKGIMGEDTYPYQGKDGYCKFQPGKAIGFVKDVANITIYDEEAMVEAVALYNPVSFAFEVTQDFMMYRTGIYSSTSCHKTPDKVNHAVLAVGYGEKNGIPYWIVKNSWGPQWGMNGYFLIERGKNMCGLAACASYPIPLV
Procedure, shortened: (§1)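 Recombinant human enzyme was preincubated with inhibitor for 20 min. Substrate was then added: H-Arg-AMC for cathepsin H, H₂N-Gly-Phe-AMC for cathepsin C. Buffer was 100 mM NaOAc, 1 mM EDTA, 0.01% Brij-35, 5 mM DTT, pH 5.5, 37 °C. AMC release was read by fluorescence, ex 380/em 450 nm. Progress curves were fitted to the Morrison equation, and apparent values were converted to Ki assuming competitive inhibition.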

Homo sapiens [3] = organism: Homo sapiens; experiment: Selectivity for human recombinant cathepsin C over human recombinant cathepsin H
Homo sapiens [4] = organism: Homo sapiens; experiment: Selectivity for human recombinant cathepsin C over human recombinant cathepsin B
Dipeptidyl peptidase 1 [5] = biological target: T3, Dipeptidyl peptidase 1 (Homo sapiens, UniProt P53634); experiment: Inhibition of cathepsin C in human B721 cells by FACS assay; assay type: cell-based
Procedure, shortened: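 B721 EBV-immortalized B cells were washed and resuspended in serum-free, phenol red-free RPMI 1640 at 1 × 10⁶ cells/mL. Cells were pretreated with compound or DMSO (final 10, 3.3, 1.1, 0.37, 0.12, 0 μM) for 30 min at 37 °C, 5% CO2. (H₂N-Abu-Hph)₂-rhodamine (final 2 μM) and propidium iodide (4 μg/mL) were added. Flow cytometry read ex 488/em 530 nm at three time points 15 min apart.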

Homo sapiens [6] = organism: Homo sapiens; experiment: Selectivity for human recombinant cathepsin C over human recombinant cathepsin L
Homo sapiens [7] = organism: Homo sapiens; experiment: Selectivity for human recombinant cathepsin C over human recombinant cathepsin S
Dipeptidyl peptidase 1 [8] = biological target: T3, Dipeptidyl peptidase 1; experiment: Blockade of conjugation of cathepsin C in human B721 cells to I125-labeled (S)-2-amino-N-((S)-1-(4-hydroxy-3-iodophenylsulfonyl)-5-phenylpent-1-en-3-yl)pentanamide pretreated for 30 mins before addition of I125-labeled (S)-2-amino-N-((S)-1-(4-hydroxy-3-iodophenylsulfonyl)-5-phenylpent-1-en-3-yl)pentanamide by SDS-PAGE; assay type: cell-based
Procedure, shortened: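 B721 cells at 1 × 10⁶ cells/mL were preincubated with compound or DMSO (final 50, 10, 1, 0.1, 0 μM) for 30 min at 37 °C, 5% CO2. ¹²⁵I-labeled probe was then added at 2 nM for another 30 min at 37 °C. Cells were pelleted, lysed and boiled. Labeled cathepsin C was resolved by SDS–PAGE and quantified by phosphorimaging.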

Dipeptidyl peptidase 1 [9] = biological target: T3, Dipeptidyl peptidase 1; experiment: Inhibition of human recombinant cathepsin C by fluorescence assay; procedure, shortened: as §1
Dipeptidyl peptidase 1 [10] = biological target: T3, Dipeptidyl peptidase 1; experiment: Binding affinity to cathepsin C in human B721 cells assessed as cellular compound turnover in presence of (S)-2-Amino-pentanoic acid ((S)-3-methanesulfonyl-1-phenethyl-allyl)-amide; assay type: cell-based

T3 sequence (P53634 25-134 limits assumed): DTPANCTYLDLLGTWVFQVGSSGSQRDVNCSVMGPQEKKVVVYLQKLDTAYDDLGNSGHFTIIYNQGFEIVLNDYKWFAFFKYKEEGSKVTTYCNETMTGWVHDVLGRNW
T3 sequence (P53634 231-394 limits assumed): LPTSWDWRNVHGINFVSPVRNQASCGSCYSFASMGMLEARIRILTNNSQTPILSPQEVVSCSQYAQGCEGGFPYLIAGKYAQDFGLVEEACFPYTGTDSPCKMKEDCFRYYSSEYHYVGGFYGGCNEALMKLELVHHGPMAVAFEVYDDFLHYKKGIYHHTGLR
T3 sequence (P53634 395-463 limits assumed): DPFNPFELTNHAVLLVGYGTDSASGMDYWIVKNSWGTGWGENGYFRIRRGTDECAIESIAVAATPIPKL
Chain of Cathepsin S (P25774 whole entry): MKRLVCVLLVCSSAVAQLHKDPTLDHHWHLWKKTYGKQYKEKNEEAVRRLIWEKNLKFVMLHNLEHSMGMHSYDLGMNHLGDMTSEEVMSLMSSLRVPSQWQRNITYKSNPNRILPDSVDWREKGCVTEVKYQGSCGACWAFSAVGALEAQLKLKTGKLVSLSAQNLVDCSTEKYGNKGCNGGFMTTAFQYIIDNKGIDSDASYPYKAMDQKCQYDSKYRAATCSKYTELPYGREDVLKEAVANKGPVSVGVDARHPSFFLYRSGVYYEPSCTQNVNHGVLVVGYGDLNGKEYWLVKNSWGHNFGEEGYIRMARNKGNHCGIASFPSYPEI
Chain of Procathepsin L (Homo sapiens) (P07711 114-333 limits assumed): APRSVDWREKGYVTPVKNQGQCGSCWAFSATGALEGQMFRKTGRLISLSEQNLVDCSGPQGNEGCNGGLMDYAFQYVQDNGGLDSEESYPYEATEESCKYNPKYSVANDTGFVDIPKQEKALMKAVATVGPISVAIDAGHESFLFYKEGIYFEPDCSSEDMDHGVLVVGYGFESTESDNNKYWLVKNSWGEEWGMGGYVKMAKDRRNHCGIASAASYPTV

Row | Ki (Cathepsin K) | Ki (Cathepsin B) | INH [1] | Ki (Cathepsin S) | Activity (Homo sapiens [2]) | Ki (Pro-cathepsin H) | Activity (Homo sapiens [3]) | Activity (Homo sapiens [4]) | IC50 (Dipeptidyl peptidase 1 [5]) | Activity (Homo sapiens [6]) | Activity (Homo sapiens [7]) | IC50 (Dipeptidyl peptidase 1 [8]) | INH (Dipeptidyl peptidase 1 [9]) | Activity (Dipeptidyl peptidase 1 [10]) | Structure (SMILES)
1 | 0.12 µM | 1.1 µM | 20 nM | 0.0055 µM | 75 | 0.137 µM | 75 | 75 | 0.07 µM | 75 | 75 | 0.1 µM | 0.2 nM |  | CCC[C@H](N)C(=O)N[C@H](/C=C/S(=O)(=O)c1ccccc1)CCc1ccccc1
2 | 0.0012 µM | 0.064 µM |  | < 0.0001 µM |  | 1.4 µM |  |  | 2.6 µM |  |  | 4 µM | 1800 nM |  | CC(C)C[C@H](NC(=O)N1CCOCC1)C(=O)N[C@H](/C=C/S(=O)(=O)c1ccccc1)CCc1ccccc1
3 | 18 µM | > 100 µM |  | > 100 µM |  | 3.7 µM |  |  | 6.1 µM |  |  | 10 µM | 1.5 nM |  | CC[C@H](N)C(=O)N[C@H](C#N)Cc1ccc(-c2ccccc2)cc1
4 |  |  |  |  |  |  |  |  |  |  |  |  |  | inactive | O=C1OC2(c3ccc(NC(=O)[C@H](CCc4ccccc4)NC(=O)[C@@H]4CCCN4)cc3Oc3cc(NC(=O)[C@H](CCc4ccccc4)NC(=O)[C@@H]4CCCN4)ccc32)c2ccccc21
5 |  |  |  |  |  |  |  |  |  |  |  |  |  | inactive | CCC[C@H](N)C(=O)N[C@@H](CCc1ccccc1)C(=O)Nc1ccc2c(c1)Oc1cc(NC(=O)[C@H](CCc3ccccc3)NC(=O)[C@@H](N)CCC)ccc1C21OC(=O)c2ccccc21
6 |  |  |  |  |  |  |  |  |  |  |  |  |  | inactive | CC[C@H](N)C(=O)N[C@@H](CCc1ccccc1)C(=O)Nc1ccc2c(c1)Oc1cc(NC(=O)[C@H](CCc3ccccc3)NC(=O)[C@@H](N)CC)ccc1C21OC(=O)c2ccccc21

Reference: ChEMBL document CHEMBL1140981, “Substrate optimization for monitoring cathepsin C activity in live cells” (Bioorg Med Chem, 2009)
